≈ marks a conversion by molar mass, not a printed value.
Tests used:
[1] = system: Mus musculus; experiment: In vivo antitumor activity (0.800 mg/kg) is the measure of tumor growth inhibition of human tumor xenograft NUGC-3 (stomach) implanted sc in mice.; type: functional
In short: (§1)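 Tumor fragments (2–3 mm3) implanted sc into female BALB/cA Jcl-nu mice on day 0; single iv dose given once tumor volume reached about 100 mm3. Read-out is maximum tumor growth inhibition, as percentage versus untreated group.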

[2] = system: Mus musculus; experiment: In vivo antitumor activity (0.845 mg/kg) is the measure of tumor growth inhibition of human tumor xenograft DLD-1 (colon) implanted sc in mice.; type: functional; in short: as §1
[3] = system: Mus musculus; experiment: In vivo antitumor activity (0.845 mg/kg) is the measure of tumor growth inhibition of human tumor xenograft HCT116 (colon) implanted sc in mice.; type: functional; in short: as §1
[4] = system: Mus musculus; experiment: In vivo antitumor activity is the measure of tumor growth inhibition of Colon 26 murine […] cells.; type: functional
In short: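 Colon 26 cells (10^6/mouse) inoculated sc into male CDF1 mice on day 0; single iv dose on day 7. Tumor growth inhibition expressed as percentage versus untreated group.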

[5] = system: Mus musculus; experiment: In vivo concentration required to inhibit the Colon 26 murine […] cell growth by 50%; type: functional
[6] = Ratio between max dose within 10% body weight loss and tumor growth inhibition; type: functional
In short: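 Ratio of maximum dose within 10% body weight loss to the dose giving 50% tumor growth inhibition, in sc Colon 26-bearing mice dosed iv.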

[7] = system: Mus musculus; experiment: In vivo antitumor activity (0.25 mg/Kg) is the measure of tumor growth inhibition of colon 26 murine […] cells.; type: functional
In short: (§2)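 Colon 26 cells (10^6/mouse) inoculated sc into male CDF1 mice on day 0; drug given iv on day 7. Read-out is percentage tumor growth inhibition versus the untreated group.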

[8] = system: HeLa; experiment: Concentration required to inhibit the growth of HeLaS3 human uterine cervix carcinoma cells by 50%; type: functional, cell-based
[9] = system: Mus musculus; experiment: In vivo antitumor activity (0.5 mg/Kg) is the measure of tumor growth inhibition of colon 26 murine […] cells.; type: functional; in short: as §2
[10] = system: Mus musculus; experiment: In vivo antitumor activity (0.125 mg/Kg) is the measure of tumor growth inhibition of colon 26 murine […] cells.; type: functional; in short: as §2
[11] = system: P338; experiment: In vitro concentration required to inhibit the growth of […] murine leukemia cells by 50%; type: functional, cell-based; details: Mus musculus
[12] = system: Mus musculus; experiment: In vivo antitumor activity (0.25 mg/Kg) is the measure of increase in life span of mice bearing P388 murine leukemia cells; 2/2 cured mice (>60-day survivors); type: functional, organism-based

COC(=O)c1c(C(F)(F)F)[nH]c2c(OC(=O)N3CCN(C)CC3)cc3c(c12)[C@H](CCl)CN3C(=O)c1cc2cc(NC(=O)c3cc4ccccc4cn3)ccc2[nH]1
TGI [1]: 97% | TGI [2]: 76% | TGI [3]: 77% | TGI [4]: 93% | TGI50 [5]: 0.082 mg/kg | Ratio [6]: 6.1

COC(=O)c1c(C(F)(F)F)[nH]c2c(OC(=O)N3CCN(C)CC3)cc3c(c12)[C@H](CCl)CN3C(=O)c1cc2cc(NC(=O)c3cc4c(OC)c(OC)c(OC)cc4cn3)ccc2[nH]1
TGI [4]: 89% | TGI50 [5]: 0.13 mg/kg | Ratio [6]: 3.9

COC(=O)c1c(C(F)(F)F)[nH]c2c(OC(=O)N3CCN(C)CC3)cc3c(c12)[C@H](CCl)CN3C(=O)c1cc2cc(NC(=O)c3cc4ccc(OC)cc4o3)ccc2[nH]1
TGI [4]: 89% | TGI50 [5]: 0.108 mg/kg | Ratio [6]: 4.6

COC(=O)c1c(C(F)(F)F)[nH]c2c(OC(=O)N3CCN(C)CC3)cc3c(c12)[C@H](CCl)CN3C(=O)c1cc2cc(NC(=O)c3cc4cc(OC)c(OC)c(OC)c4o3)ccc2[nH]1
TGI [4]: 90% | TGI50 [5]: 0.0533 mg/kg | Ratio [6]: 4.5

COC(=O)c1c(C(F)(F)F)[nH]c2c(O)cc3c(c12)[C@H](CCl)CN3C(=O)c1cc2cc(NC(=O)c3cc4ccc(OC)cc4cn3)ccc2[nH]1
TGI [7]: 82% | IC50 [8]: 0.11 ng/mL (≈ 0.159 nM)

COC(=O)c1c(C(F)(F)F)[nH]c2c(O)cc3c(c12)[C@H](CCl)CN3C(=O)c1cc2cc(NC(=O)c3cc4c(OC)c(OC)c(OC)cc4[nH]3)ccc2[nH]1
TGI [9]: 95% | IC50 [8]: 0.94 ng/mL (≈ 1.27 nM)

COC(=O)c1c(C(F)(F)F)[nH]c2c(OC(=O)N3CCN(C)CC3)cc3c(c12)[C@H](CCl)CN3C(=O)c1cc2cc(NC(=O)c3cc4cc(OC)ccc4o3)ccc2[nH]1.Cl
TGI [4]: 86% | TGI50 [5]: 0.148 mg/kg | Ratio [6]: 6.8

COC(=O)c1c(C(F)(F)F)[nH]c2c(OC(=O)N3CCN(C)CC3)cc3c(c12)[C@H](CBr)CN3C(=O)c1cc2cc(OC)c(OC)c(OC)c2[nH]1
Ratio [6]: 11.7

COC(=O)c1c(C(F)(F)F)[nH]c2c1[C@@]13C[C@@H]1CN(C(=O)c1cc4cc(NC(=O)c5cc6ccccc6o5)ccc4[nH]1)C3=CC2=O
Ratio [6]: 4.3

COC(=O)c1c(C(F)(F)F)[nH]c2c(O)cc3c(c12)[C@H](CCl)CN3C(=O)c1cc2cc(NC(=O)c3cc4ccccc4cn3)ccc2[nH]1 (racemic)
TGI [7]: 82% | IC50 [8]: 0.24 ng/mL (≈ 0.363 nM)

COC(=O)c1c(C(F)(F)F)[nH]c2c(O)cc3c(c12)[C@H](CCl)CN3C(=O)c1cc2cc(NC(=O)c3cc4cccc(OC)c4o3)ccc2[nH]1 (racemic)
TGI [9]: 96% | IC50 [8]: 0.51 ng/mL (≈ 0.749 nM)

COC(=O)c1c(C(F)(F)F)[nH]c2c(O)cc3c(c12)[C@H](CCl)CN3C(=O)c1cc2cc(NC(=O)c3ccc4ccccc4c3)ccc2[nH]1 (racemic)
TGI [9]: 84% | IC50 [8]: 0.22 ng/mL (≈ 0.333 nM)

COC(=O)c1c(C(F)(F)F)[nH]c2c(O)cc3c(c12)[C@H](CCl)CN3C(=O)c1cc2cc(NC(=O)c3cc4cc(OC)c(OC)c(OC)c4o3)ccc2[nH]1 (racemic)
TGI [10]: 74% | IC50 [8]: 0.17 ng/mL (≈ 0.229 nM)

COC(=O)c1c(C(F)(F)F)[nH]c2c1[C@@]13C[C@@H]1CN(C(=O)c1cc4cc(NC(=O)c5cc6ccccc6o5)ccc4[nH]1)C3=CC2=O (racemic)
IC50 [11]: 0.53 ng/mL (≈ 0.862 nM)

COC(=O)c1c(C(F)(F)F)[nH]c2c(O)cc3c(c12)[C@H](CCl)CN3C(=O)c1cc2cc(NC(=O)c3cc4c(OC)cccc4o3)ccc2[nH]1 (racemic)
TGI [9]: 83% | IC50 [8]: 0.87 ng/mL (≈ 1.28 nM)

COC(=O)c1c(C(F)(F)F)[nH]c2c(O)cc3c(c12)[C@H](CCl)CN3C(=O)c1cc2cc(OC)c(OC)c(OC)c2[nH]1 (racemic)
IC50 [8]: 0.25 ng/mL (≈ 0.43 nM)

COC(=O)c1c(C(F)(F)F)[nH]c2c(O)cc3c(c12)[C@H](CCl)CN3C(=O)c1cc2cc(NC(=O)c3cc4cc(OC)c(OC)c(OC)c4[nH]3)ccc2[nH]1 (racemic)
TGI [7]: 83% | IC50 [8]: 0.2 ng/mL (≈ 0.27 nM)

COC(=O)c1c(C(F)(F)F)[nH]c2c1[C@@]13C[C@@H]1CN(C(=O)c1cc4cc(NC(=O)c5cc6ccccc6[nH]5)ccc4[nH]1)C3=CC2=O (racemic)
ILS [12]: 2/2 cured mice (>60-day survivors) | IC50 [11]: 0.86 ng/mL (≈ 1.4 nM)

— ChEMBL document CHEMBL1132709, “Novel cyclopropapyrroloindole derivative (AT-3510) bearing methoxycarbonyl and trifluoromethyl groups” (J Med Chem, 1999)
